Our source for the MIC90 and Kd values is ChEMBL document CHEMBL5096201, “Rufomycins or Ilamycins: Naming Clarifications and Definitive Structural Assignments” (J Nat Prod, 2021).

What is called MIC90 is an inhibitory concentration at the 90% level, which refers to growth in some studies and to a panel of isolates in others. By pKd is commonly meant the negative decadic logarithm of the Kd, by convention in mol/L.

The test system of assay [1] is Mycobacterium tuberculosis. The assay is described as follows: Antimycobacterial activity against Mycobacterium tuberculosis incubated for 7 days by microplate alamar blue assay. The class given is functional. Conditions: 168 h, time 7 day. The method, boiled down:
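Microplate Alamar Blue readout by fluorescence. MIC is the lowest concentration giving a 90% fluorescence reduction relative to untreated bacterial controls.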
On the technique in general: Resazurin is reduced to fluorescent resorufin, in cell work by metabolically active cells.

The nature of assay [2]: Binding affinity to N-terminal domain of Mycobacterium tuberculosis ClpC1 expressed in Escherichia coli BL21 (DE3) assessed as dissociation constant by surface plasma resonance assay. The procedure, abridged:
(§1)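 SPR with ClpC1 N-terminal domain or full-length protein. Association and dissociation rate constants (ka, kd) come from global fitting of double-referenced sensorgrams to a 1:1 Langmuir model. KD is calculated as kd/ka.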

The nature of assay [3]: Binding affinity to in full length Mycobacterium tuberculosis ClpC1 expressed in Escherichia coli BL21 (DE3) assessed as dissociation constant by surface plasma resonance assay. The procedure, abridged:
as §1

Molecules are shown by their SMILES. pKd: −log10 of the molar value. In brackets after ≈: the same amount, converted by molar mass.

With `C/C=C/C[C@@H]1NC(=O)[C@H](CC(C)C)N2C(=O)[C@H](C[C@H](C)[C@H]2O)N(C)C(=O)[C@H](C)NC(=O)[C@H](Cc2ccc(O)c([N+](=O)[O-])c2)NC(=O)[C@H](CC(C)C)N(C)C(=O)[C@H](Cc2cn(C(C)(C)[C@H]3CO3)c3ccccc23)NC1=O`, in assay [1], the MIC90 stood at 0.021 µM (≈ 0.0219 µg/mL). The pKd in assay [2] is 7.49; in assay [3], 7.51.

The molecule `C/C=C/C[C@@H]1NC(=O)[C@H](CC(C)C)N2C(=O)[C@H](C[C@H](C)[C@@H]2O)N(C)C(=O)[C@H](C)NC(=O)[C@H](Cc2ccc(O)c([N+](=O)[O-])c2)NC(=O)[C@H](CC(C)C)N(C)C(=O)[C@H](Cc2cn(C(C)(C)[C@H]3CO3)c3ccccc23)NC1=O` gave an MIC90 in assay [1] of 0.012 µM (≈ 0.0125 µg/mL). The pKd in assay [2] was 7.54; in assay [3], 7.57.

In assay [1], `C/C=C/C[C@@H]1NC(=O)[C@H](CC(C)C)N2C(=O)[C@H](C[C@@H](C)[C@@H]2O)N(C)C(=O)[C@H](C)NC(=O)[C@H](Cc2ccc(O)c([N+](=O)[O-])c2)NC(=O)[C@H](CC(C)C)N(C)C(=O)[C@H](Cc2cn(C(C)(C)[C@H]3CO3)c3ccccc23)NC1=O` came in with an MIC90 of 0.047 µM (≈ 0.049 µg/mL). Further, the results for the pKd in assay [2] and in assay [3] were 6.73 and 6.68, respectively.

`C/C=C/C[C@@H]1NC(=O)[C@H](CC(C)C)N2C(=O)[C@H](C[C@@H](C)[C@H]2O)N(C)C(=O)[C@H](C)NC(=O)[C@H](Cc2ccc(O)c([N+](=O)[O-])c2)NC(=O)[C@H](CC(C)C)N(C)C(=O)[C@H](Cc2cn(C(C)(C)[C@H]3CO3)c3ccccc23)NC1=O` displayed an MIC90 in assay [1] of 0.046 µM (≈ 0.0479 µg/mL). The pKd in assay [2] was 6.74; in assay [3], 6.75.

In assay [1], `NNC(=O)c1ccncc1` [ISONIAZID] returned an MIC90 of 0.463 µM (≈ 0.0635 µg/mL).

`CO[C@H]1/C=C/O[C@@]2(C)Oc3c(C)c(O)c4c(O)c(c(/C=N/N5CCN(C)CC5)c(O)c4c3C2=O)NC(=O)/C(C)=C\C=C\[C@H](C)[C@H](O)[C@@H](C)[C@@H](O)[C@@H](C)[C@H](OC(C)=O)[C@@H]1C` [RIFAMPIN] showed an MIC90 in assay [1] of 0.028 µM (≈ 0.023 µg/mL).
